# Laboratory results from ChEMBL document CHEMBL1124397, “A novel class of "GABAergic" agents: 1-aryl-3-(aminoalkylidene)oxindoles” (J Med Chem, 1989).
# Key:
# Mus musculus [1] = assay: Activity to antagonise mercaptopropionic acid (MPA) induced convulsions in mouse after subcutaneous administration; type: functional; settings: sc
# Summary of the method: (§1)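 Male Swiss CD mice (17–21 g), fasted 18 h, in groups of five. […] One hour later MPA 32 mg/kg ip. Protection meant no convulsions during 10 min of observation.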
# Mus musculus [2] = assay: (§2) Toxicity was measured in mouse by intraperitoneal administration; type: organism-based; settings: in vivo, ip
# Summary of the method: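 Mice were dosed intraperitoneally and observed for 7 days after drug administration to estimate the LD50.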
# Mus musculus [3] = assay: Activity tested to antagonise cyclic GMP after administration of isoniazid in mouse brain; type: functional
# [4] = Toxicity measured in mouse by subcutaneous administration; type: organism-based; settings: in vivo, sc
# Summary of the method: (§3)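 Mouse LD50 in mg/kg after sc or ip dosing, by the route named in each line.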
# [5] = Toxicity was measured in mouse by intraperitoneal administration; value ranges from 3.2-10; settings: in vivo, ip; summary of the method: as §3
# P23576 = assay: Administered at a dose 320 umol/kg intraperitoneally before [3H]Flunitrazepam ([3H]-FNP) in mouse brain expressed as percent of control; type: functional, tissue-based
# Chain of P23576 (P23576 whole entry): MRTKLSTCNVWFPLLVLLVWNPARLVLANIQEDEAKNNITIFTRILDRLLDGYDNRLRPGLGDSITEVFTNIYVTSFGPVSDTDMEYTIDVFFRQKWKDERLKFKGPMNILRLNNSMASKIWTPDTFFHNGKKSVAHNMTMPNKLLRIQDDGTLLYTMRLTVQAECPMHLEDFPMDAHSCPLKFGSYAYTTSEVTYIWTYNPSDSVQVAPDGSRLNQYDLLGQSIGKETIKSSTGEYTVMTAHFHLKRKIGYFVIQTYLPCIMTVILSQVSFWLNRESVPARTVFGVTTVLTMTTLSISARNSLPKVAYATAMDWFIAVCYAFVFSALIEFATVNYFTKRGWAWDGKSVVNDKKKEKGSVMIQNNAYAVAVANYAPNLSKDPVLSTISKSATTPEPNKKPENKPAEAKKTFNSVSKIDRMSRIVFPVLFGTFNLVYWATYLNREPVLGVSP
# Summary of the method: (§4)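 Mice in groups of five received test compound or vehicle ip 1 h before 200 μCi/kg [3H]FNP iv and were killed 20 min later. Brains were homogenized in 40 volumes of ice-cold 50 mM Tris-HCl pH 7.7. Triplicate 1.0-mL samples were filtered on glass fiber, washed with cold buffer and counted. Bound FNP is given as % of vehicle-treated mice.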
# Mus musculus [6] = assay: Activity to antagonise mercaptopropionic acid (MPA) induced convulsions in mouse after subcutaneous administration; value ranges from 3.2-5.6; type: functional; settings: sc; summary of the method: as §1
# Mus musculus [7] = assay: Compound was tested for enhancement of [3H]Flunitrazepam ([3H]FNP) binding to mouse brain after intraperitoneal administration at a dose of 32uM/kg, expressed as percent of control; type: functional; summary of the method: as §4
# Mus musculus [8] = assay: Compound was tested for enhancement of [3H]Flunitrazepam ([3H]-FNP) binding to mouse brain after intraperitoneal administration at a dose of 3.2uM/kg, expressed as percent of control; type: functional; summary of the method: as §4
# Mus musculus [9] = assay: Compound was tested for enhancement of [3H]flunitrazepam ([3H]-FNP) binding to mouse brain after intraperitoneal administration at a dose of 100uM/kg, expressed as percent of control; type: functional; summary of the method: as §4
# Mus musculus [10] = assay: Ability to displace [3H]Flunitrazepam ([3H]FNP) binding to mouse brain after intraperitoneal administration at a dose 32uMl/kg, expressed as percent of control; type: functional; summary of the method: as §4
# Mus musculus [11] = assay: Activity to antagonise mercaptopropionic acid (MPA) induced convulsions in mouse after intraperitoneal administration; type: functional; settings: ip
# [12] = as §2; settings: in vivo, ip; summary of the method: as §3
# Mus musculus [13] = assay: Activity to antagonise cyclic GMP after administration of isoniazid in mouse brain; value ranges from 0.3-1; type: functional
# [14] = molecular target: GABA-A receptor; anion channel (Rattus norvegicus) (UniProt O09028+P15431+P18506+P18508+P19969+P20236+P23574+P23576+P28471+P28473+P30191+P62813+P63079+P63138+Q91ZM7+Q9ES14); assay: Antagonism of mercaptopropionic acid (MPA) induced convulsions in mouse; type: functional, organism-based
# Mus musculus [15] = assay: Ability to displace [3H]Flunitrazepam ([3H]-FNP) binding to mouse brain after intraperitoneal administration at a dose […]; type: functional
# Mus musculus [16] = assay: Compound was tested for enhancement of [3H]Flunitrazepam ([3H]FNP) binding to mouse brain after intraperitoneal administration at a dose of 1000uM/kg, expressed as percent of control; type: functional
# Summary of the method: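 Groups of five mice got the test compound or vehicle ip at the stated dose, 1 h (60 min) before iv [3H]FNP at 200 μCi/kg. Mice were killed by cervical dislocation 20 min after [3H]FNP. Brains were frozen, weighed and homogenized in 40 volumes ice-cold 50 mM Tris-HCl pH 7.7. Triplicate 1.0-mL samples were filtered on glass fiber and washed with cold buffer. Bound radioactivity was counted and expressed as % of vehicle-treated mice.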
# [17] = Ability to displace [3H]flunitrazepam ([3H]-FNP) binding to mouse brain after intraperitoneal administration at a dose 320 umol/kg; type: functional, organism-based; settings: at 320 µmol/kg
# Summary of the method: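 Mice in groups of five got test agent or vehicle ip 1 h before iv [3H]FNP at 200 μCi/kg, then were killed 20 min later by cervical dislocation. Brains were frozen and homogenized in 40 volumes of ice-cold 50 mM Tris-HCl pH 7.7. Triplicate samples were filtered on glass fiber, washed with cold buffer and counted. Bound label is expressed as % of vehicle-treated mice.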
# Mus musculus [18] = assay: Activity to antagonise cyclic GMP after administration of isoniazid in mouse brain; value ranges from 0.1-0.3; type: functional
# Mus musculus [19] = assay: Activity to antagonise mercaptopropionic acid (MPA) induced convulsions in mouse after subcutaneous administration; the value ranges from 32-100; type: functional; settings: sc; summary of the method: as §1
# Mus musculus [20] = assay: Compound was tested for enhancement of [3H]Flunitrazepam ([3H]FNP) binding to mouse brain after intraperitoneal administration at a dose of 10 uM/kg, expressed as percent of control; type: functional; summary of the method: as §4
compound,measurement,setting,value
CCCCNc1c(C(=O)OCC)c(C)nc2c1cnn2CC [TRACAZOLATE],ED50,Mus musculus [1],> 100 mg/kg
same,ED50,Mus musculus [2],> 1000 mg/kg
same,ED50,Mus musculus [3],~3 mg/kg
NCc1cc(O)no1 [MUSCIMOL],ED50,Mus musculus [1],0.7 mg/kg
same,ED50,Mus musculus [3],1.5 mg/kg
same,LD50,[4],4.2 mg/kg
same,LD50,[5],3.2 mg/kg
COc1ccc(N2C(=O)/C(=C3/CCCN3C)c3ccccc32)cc1,LD50,[4],> 1000 mg/kg
same,Control,P23576,211%
same,ED50,Mus musculus [6],5.6 mg/kg
same,Control,Mus musculus [7],125%
same,Control,Mus musculus [8],105%
same,Control,Mus musculus [9],192%
same,Control,Mus musculus [10],103%
same,ED50,Mus musculus [11],~3.2 mg/kg
same,LD50,[12],> 320 mg/kg
same,ED50,Mus musculus [13],1 mg/kg
CN1C(=O)CN=C(c2ccccc2)c2cc(Cl)ccc21 [DIAZEPAM],ED50,Mus musculus [3],< 0.9 mg/kg
same,ED50,[14],0.7 mg/kg
same,Control,Mus musculus [15],66%
CCCC(CCC)C(=O)[O-].[Na+] [VALPROATE SODIUM],LD50,[4],> 1000 mg/kg
same,ED50,[14],212 mg/kg
same,Control,Mus musculus [16],128%
same,LD50,[12],> 1000 mg/kg
CN(C)/C=C1\C(=O)N(c2ccc(Cl)c(Cl)c2)c2ccccc21,[3H]flunitrazepam binding,[17],144%
same,ED50,[14],> 100 mg/kg
same,ED50,Mus musculus [18],0.1 mg/kg
COc1cccc(N2C(=O)/C(=C3/CCCN3C)c3ccccc32)c1,Control,P23576,214%
same,ED50,Mus musculus [19],100 mg/kg
CN1CCC/C1=C1/C(=O)N(c2cccc(Cl)c2)c2ccccc21,LD50,[4],> 1000 mg/kg
same,Control,P23576,192%
same,Control,Mus musculus [7],105%
same,ED50,[14],> 100 mg/kg
same,Control,Mus musculus [20],105%
same,Control,Mus musculus [9],132%
same,ED50,Mus musculus [11],~3.2 mg/kg
same,LD50,[12],> 320 mg/kg
